From ChEMBL document CHEMBL1153207, “Continued exploration of the triazolopyridine scaffold as a platform for p38 MAP kinase inhibition” (Bioorg Med Chem Lett, 2010)

What was measured:
[1] = target: Mitogen-activated protein kinase 14 (Homo sapiens, UniProt Q16539); assay: Inhibition of p38 alpha
[2] = Metabolic stability in human liver microsomes at 2 uM; format: ADME, Microsome; conditions: read-out: Stability
[3] = Metabolic stability in rat liver microsomes at 2 uM; format: ADME, Microsome; conditions: read-out: Stability
Rattus norvegicus = assay: Inhibition of LPS-stimulated TNFalpha release Lewis rat at 5 mg/kg after 4 hrs by ELISA; format: functional
Procedure, shortened: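 Male Lewis rats were pre-dosed with compound at set times before an iv lipopolysaccharide challenge. Blood was taken 1.5 h after challenge and TNF-α levels were measured by ELISA.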

Sequence of Mitogen-activated protein kinase 14 (Q16539 whole entry): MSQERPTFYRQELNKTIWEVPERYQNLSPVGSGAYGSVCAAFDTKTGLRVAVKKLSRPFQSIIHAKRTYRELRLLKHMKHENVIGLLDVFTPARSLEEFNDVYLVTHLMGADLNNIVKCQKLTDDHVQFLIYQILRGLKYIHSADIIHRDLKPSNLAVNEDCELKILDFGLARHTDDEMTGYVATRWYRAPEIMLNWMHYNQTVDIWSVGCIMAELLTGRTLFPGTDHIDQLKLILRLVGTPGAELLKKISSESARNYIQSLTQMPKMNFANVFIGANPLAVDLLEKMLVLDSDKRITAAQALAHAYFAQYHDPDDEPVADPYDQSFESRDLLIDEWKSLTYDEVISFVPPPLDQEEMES

SMILES	IC50 [1] [µM]	remaining at 2 µM [2] [%]	remaining at 2 µM [3] [%]	inhibition in vivo at 5 mg/kg (Rattus norvegicus) [%]
Fc1ccc(Sc2ccc3nnc(-c4ccc(F)cc4F)n3c2)c(F)c1	0.0072			
CC(C)c1nnc2cc(Cl)c(Sc3ccc(F)cc3F)cn12		71	37	
CC(C)c1nnc2ccc(Sc3ccc(F)cc3F)cn12		89	46	61
O=C(O)c1ccc(-c2nnc3ccc(Sc4ccc(F)cc4F)cn23)cc1	1.17			
CC(C)c1nnc2ccc(Sc3ccc(F)cc3C(F)(F)F)cn12	> 10			
COC(=O)c1ccc(-c2nnc3ccc(Sc4ccc(F)cc4F)cn23)cc1	0.322			
Fc1ccc(Sc2ccc3nnc(C4CCNCC4)n3c2)c(F)c1	3.77			
CC(C)c1nnc2ccc(Sc3ccc(F)cc3F)c(Cl)n12		65	23	
CC(C)c1nnc2ccc(Sc3ccc(Br)cc3C(F)(F)F)cn12	> 10			
CC(C)c1nnc2ccc(C(=O)c3ccc(F)cc3F)cn12	1.05	74	88	
CC(C)c1nnc2ccc(C(=O)Nc3cc(F)cc(F)c3)cn12	> 10			
CC(C)c1nnc2ccc(C(=O)Cc3cc(F)cc(F)c3)cn12	7.37			
CC(C)c1nnc2cc(Cl)c(Sc3ccc(F)cc3F)c(Cl)n12		39	20	
CC(C)c1nnc2ccc(Sc3ccc(Cl)cc3Cl)cn12	8.24			
CC(C)c1nnc2ccc([S+]([O-])c3ccc(F)cc3F)cn12 (centres undefined)		100	100	
CC(C)c1nnc2cc(Cl)c(Sc3ccc(F)cc3F)c(Br)n12		24	9	
CC(C)c1nnc2ccc(CCc3ccc(F)cc3F)cn12	0.085	53	54	
CC(C)c1nnc2ccc(S(=O)(=O)c3ccc(F)cc3F)cn12	> 10			
